Data set [1] deals with Voltage-dependent calcium channel subunit alpha-2/delta-1 (Homo sapiens, UniProt P54289). Put plainly: Displacement of [3H]-gabapentin from human Cav alpha2delta1 expressed in CHO-K1 cell membranes incubated for 60 mins by scintillation counting method. On the set-up: species or system Cell membrane. In a few lines:
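Nonspecific binding defined with 10 μM pregabalin. Test compounds at five concentrations in duplicate, giving Ki. Bound radioactivity collected by filtration on PEI-soaked GF/C, washed with cold 50 mM Tris-HCl, then scintillation counted.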
On the technique in general: Loss of bound radioactivity is the signal in a displacement assay; it reports binding, not function.

Data set [2] addresses T1, Sodium-dependent noradrenaline transporter (Homo sapiens, UniProt P23975). Description: Displacement of [3H]-nisoxetine from human NET expressed in HEK293 cell membranes incubated for 60 mins by scintillation counting method.
The target of data set [3] is T1, Sodium-dependent noradrenaline transporter. Put plainly: Inhibition of human NET expressed in HEK293 cells assessed as reduction in ASP+ uptake incubated for 20 mins before ASP+ addition and measured after 90 mins by scintillation counting method.
In data set [4] the target is Voltage-dependent calcium channel subunit alpha-2/delta-2 (Homo sapiens, UniProt Q9NY47). Put plainly: Displacement of [3H]-gabapentin from human Cav alpha2delta2 expressed in HEK293 cell membranes incubated for 60 mins by scintillation counting method.
Sequence of Voltage-dependent calcium channel subunit alpha-2/delta-2 (Q9NY47 19-1001 limits assumed): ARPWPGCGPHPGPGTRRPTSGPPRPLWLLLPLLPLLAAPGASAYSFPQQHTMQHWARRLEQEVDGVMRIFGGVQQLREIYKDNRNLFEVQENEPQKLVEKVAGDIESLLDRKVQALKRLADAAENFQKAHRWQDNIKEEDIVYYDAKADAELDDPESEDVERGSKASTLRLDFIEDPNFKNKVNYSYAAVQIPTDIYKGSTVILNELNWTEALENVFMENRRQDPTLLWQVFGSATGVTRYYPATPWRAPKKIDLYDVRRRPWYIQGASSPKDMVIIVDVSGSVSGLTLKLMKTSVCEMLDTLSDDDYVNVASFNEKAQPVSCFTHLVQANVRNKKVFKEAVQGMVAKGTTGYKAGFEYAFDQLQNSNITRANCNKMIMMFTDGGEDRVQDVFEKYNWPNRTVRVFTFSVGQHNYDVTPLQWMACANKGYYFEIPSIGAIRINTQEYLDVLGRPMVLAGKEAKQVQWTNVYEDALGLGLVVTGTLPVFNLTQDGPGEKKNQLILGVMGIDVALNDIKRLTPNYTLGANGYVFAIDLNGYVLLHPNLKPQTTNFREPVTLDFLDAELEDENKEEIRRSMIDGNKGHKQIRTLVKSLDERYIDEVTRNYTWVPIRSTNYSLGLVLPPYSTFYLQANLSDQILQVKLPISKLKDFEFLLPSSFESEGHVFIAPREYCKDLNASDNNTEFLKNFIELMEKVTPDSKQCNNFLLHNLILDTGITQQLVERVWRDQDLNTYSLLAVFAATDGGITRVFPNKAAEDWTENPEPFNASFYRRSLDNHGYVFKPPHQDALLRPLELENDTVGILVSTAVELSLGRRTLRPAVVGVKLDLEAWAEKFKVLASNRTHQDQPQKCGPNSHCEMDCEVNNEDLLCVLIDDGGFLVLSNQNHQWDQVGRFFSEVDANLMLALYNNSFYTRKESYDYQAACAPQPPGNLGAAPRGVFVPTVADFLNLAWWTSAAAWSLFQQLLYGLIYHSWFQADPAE
Sequence of Voltage-dependent calcium channel subunit alpha-2/delta-2 (Q9NY47 1002-1150 limits assumed): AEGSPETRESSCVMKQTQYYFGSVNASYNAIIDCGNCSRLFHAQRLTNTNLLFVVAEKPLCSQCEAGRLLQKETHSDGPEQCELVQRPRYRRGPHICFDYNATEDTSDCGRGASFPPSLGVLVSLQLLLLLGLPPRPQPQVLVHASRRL
In data set [5] the target is T2, CYP1A2 (Homo sapiens, UniProt P05177).
T2 sequence (P05177 whole entry): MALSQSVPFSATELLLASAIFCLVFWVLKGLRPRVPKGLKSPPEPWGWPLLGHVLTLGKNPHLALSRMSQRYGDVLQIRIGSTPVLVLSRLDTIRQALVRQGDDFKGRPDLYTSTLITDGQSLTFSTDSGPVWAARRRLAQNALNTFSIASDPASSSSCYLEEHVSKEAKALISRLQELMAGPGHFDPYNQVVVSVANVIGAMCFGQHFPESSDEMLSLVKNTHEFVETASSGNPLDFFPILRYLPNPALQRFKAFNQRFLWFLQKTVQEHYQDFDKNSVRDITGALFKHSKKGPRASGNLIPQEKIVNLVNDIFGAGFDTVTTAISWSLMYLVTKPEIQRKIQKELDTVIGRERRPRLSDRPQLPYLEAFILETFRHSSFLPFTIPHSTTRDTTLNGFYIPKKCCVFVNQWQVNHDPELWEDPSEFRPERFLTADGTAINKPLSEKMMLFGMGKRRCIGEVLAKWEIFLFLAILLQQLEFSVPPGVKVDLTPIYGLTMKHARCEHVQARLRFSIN
Put plainly: Inhibition of human CYP1A2 at 1 uM relative to control. It is filed as ADME.

The target in data set [6] is CYP2C9 (Homo sapiens, UniProt P11712). Description: Inhibition of human CYP2C9 at 1 uM relative to control. It counts as ADME.
Sequence of CYP2C9 (P11712 whole entry): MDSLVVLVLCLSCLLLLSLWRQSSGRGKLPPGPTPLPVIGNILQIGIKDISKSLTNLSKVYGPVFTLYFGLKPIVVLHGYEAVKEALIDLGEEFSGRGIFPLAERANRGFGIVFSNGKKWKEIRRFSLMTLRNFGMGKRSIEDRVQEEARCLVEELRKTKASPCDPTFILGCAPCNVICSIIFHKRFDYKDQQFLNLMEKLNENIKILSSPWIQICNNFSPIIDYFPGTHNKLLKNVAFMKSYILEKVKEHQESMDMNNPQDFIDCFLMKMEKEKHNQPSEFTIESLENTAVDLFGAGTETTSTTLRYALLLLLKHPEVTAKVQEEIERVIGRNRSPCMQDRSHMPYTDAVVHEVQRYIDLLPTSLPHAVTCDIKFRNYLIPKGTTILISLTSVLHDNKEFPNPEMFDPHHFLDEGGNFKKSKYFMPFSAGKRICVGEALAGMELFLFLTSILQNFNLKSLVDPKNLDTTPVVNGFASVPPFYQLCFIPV
The target of data set [7] is CYP2C19 (Homo sapiens, UniProt P33261). Description: Inhibition of human CYP2C19 at 1 uM relative to control. It counts as ADME.
Sequence of CYP2C19 (P33261 whole entry): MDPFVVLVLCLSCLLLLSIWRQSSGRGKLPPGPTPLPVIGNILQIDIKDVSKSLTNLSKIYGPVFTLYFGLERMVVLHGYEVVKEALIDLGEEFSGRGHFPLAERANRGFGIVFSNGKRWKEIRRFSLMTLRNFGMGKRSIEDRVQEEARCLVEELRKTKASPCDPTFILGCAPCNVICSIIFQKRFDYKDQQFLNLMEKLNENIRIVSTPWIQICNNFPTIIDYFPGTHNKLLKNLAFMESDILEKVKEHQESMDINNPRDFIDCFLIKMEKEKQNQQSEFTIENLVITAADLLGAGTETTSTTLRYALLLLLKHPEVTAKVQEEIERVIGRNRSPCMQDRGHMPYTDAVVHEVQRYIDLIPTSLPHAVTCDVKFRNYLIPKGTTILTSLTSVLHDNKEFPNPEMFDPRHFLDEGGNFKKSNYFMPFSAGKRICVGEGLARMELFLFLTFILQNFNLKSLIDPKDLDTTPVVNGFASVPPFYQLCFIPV
For data set [8], the target named is CYP2D6 (Homo sapiens, UniProt P10635). Description: Inhibition of human CYP2D6 at 1 uM relative to control. It counts as ADME.
The target of data set [9] is CYP3A4 (Homo sapiens, UniProt P08684). Description: Inhibition of human CYP3A4 at 1 uM relative to control. It counts as ADME.
Sequence of CYP3A4 (P08684 whole entry): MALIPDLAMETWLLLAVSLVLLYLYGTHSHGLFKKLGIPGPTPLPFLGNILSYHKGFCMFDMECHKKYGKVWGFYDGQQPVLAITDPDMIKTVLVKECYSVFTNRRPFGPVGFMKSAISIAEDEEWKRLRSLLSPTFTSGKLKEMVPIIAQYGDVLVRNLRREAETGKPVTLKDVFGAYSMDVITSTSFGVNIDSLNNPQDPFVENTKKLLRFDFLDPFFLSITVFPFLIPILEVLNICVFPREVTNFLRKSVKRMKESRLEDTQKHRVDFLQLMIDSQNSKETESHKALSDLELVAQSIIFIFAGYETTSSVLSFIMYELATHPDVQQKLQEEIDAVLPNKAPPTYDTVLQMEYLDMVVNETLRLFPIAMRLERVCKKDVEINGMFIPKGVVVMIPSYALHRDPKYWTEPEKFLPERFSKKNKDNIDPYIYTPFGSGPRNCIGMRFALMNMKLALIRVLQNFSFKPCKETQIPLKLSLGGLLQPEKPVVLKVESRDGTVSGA
Data set [10] concerns the target Voltage-gated inwardly rectifying potassium channel KCNH2 (Homo sapiens, UniProt Q12809). Put plainly: Inhibition of human ERG.
A short description of data set [11]: Intrinsic clearance in human liver microsomes. On the technique in general: Liver microsomes are vesicles of endoplasmic reticulum, rich in cytochrome P450 enzymes.
A short description of data set [12]: Intrinsic clearance in rat liver microsomes.

Sequence of Voltage-dependent calcium channel subunit alpha-2/delta-1 (P54289 25-956 limits assumed): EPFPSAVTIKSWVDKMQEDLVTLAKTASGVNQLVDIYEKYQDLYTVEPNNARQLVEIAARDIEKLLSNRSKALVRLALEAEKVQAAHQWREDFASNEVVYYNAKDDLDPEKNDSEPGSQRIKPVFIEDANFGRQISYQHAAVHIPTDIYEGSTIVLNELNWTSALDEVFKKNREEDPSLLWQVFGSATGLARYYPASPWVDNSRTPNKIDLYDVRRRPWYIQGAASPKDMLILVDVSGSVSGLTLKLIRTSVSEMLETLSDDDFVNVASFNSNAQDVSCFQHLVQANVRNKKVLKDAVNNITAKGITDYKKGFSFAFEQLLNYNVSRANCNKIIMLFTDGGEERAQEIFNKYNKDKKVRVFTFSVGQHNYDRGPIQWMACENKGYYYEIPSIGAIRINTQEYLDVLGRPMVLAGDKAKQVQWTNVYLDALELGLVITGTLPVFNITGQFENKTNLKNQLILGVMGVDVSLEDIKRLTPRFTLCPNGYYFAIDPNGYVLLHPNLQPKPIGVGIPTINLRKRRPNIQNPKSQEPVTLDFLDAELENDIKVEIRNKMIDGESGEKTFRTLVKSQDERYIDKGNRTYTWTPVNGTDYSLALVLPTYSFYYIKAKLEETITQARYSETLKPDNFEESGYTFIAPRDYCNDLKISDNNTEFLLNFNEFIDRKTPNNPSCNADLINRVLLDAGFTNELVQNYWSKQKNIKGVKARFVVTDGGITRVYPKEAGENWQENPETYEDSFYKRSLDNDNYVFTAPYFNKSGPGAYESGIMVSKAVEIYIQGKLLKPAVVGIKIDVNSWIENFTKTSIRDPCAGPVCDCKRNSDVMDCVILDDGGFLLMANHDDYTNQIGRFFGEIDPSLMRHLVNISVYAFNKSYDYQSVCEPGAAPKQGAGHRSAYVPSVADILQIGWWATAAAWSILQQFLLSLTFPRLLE
Sequence of Voltage-dependent calcium channel subunit alpha-2/delta-1 (P54289 957-1103 limits assumed): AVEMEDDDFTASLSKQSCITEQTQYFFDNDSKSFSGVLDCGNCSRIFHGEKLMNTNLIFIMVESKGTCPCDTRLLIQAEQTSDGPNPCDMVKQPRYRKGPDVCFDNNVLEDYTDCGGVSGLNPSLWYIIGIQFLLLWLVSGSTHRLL
Sequence of Voltage-gated inwardly rectifying potassium channel KCNH2 (Q12809 whole entry): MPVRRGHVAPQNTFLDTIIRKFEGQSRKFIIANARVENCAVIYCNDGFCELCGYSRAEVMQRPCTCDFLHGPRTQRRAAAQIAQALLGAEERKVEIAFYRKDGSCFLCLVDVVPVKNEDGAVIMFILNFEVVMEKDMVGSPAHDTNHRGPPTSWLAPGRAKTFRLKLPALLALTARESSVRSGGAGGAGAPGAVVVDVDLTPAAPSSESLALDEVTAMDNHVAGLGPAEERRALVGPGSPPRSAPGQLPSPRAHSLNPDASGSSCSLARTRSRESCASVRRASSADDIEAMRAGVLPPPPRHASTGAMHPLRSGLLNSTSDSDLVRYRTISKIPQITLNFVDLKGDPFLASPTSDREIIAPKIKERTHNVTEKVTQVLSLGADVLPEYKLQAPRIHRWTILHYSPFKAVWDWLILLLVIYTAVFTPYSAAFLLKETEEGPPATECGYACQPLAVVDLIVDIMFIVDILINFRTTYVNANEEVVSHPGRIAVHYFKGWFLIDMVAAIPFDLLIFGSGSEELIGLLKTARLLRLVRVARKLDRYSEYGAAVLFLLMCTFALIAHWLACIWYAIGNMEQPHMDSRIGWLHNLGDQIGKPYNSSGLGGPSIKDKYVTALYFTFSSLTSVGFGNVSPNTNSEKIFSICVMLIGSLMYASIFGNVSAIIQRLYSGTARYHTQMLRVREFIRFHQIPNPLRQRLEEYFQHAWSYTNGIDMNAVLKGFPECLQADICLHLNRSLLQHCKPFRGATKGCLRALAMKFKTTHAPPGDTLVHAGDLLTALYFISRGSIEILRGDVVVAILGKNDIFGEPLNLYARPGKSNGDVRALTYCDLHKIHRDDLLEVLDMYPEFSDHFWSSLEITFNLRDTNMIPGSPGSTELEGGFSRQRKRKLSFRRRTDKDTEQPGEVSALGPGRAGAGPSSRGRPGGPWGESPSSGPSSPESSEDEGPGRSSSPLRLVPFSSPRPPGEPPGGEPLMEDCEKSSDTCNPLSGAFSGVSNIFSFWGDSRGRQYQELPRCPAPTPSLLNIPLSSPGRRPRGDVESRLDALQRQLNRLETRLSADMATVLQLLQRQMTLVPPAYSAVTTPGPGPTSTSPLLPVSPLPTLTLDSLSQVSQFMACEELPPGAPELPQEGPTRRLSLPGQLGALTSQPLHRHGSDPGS

On to `CCN(C)c1ncc2c(n1)N(C)CCN(c1cccc(-c3nnc(C)o3)c1)C2=O`, for which the Ki in data set [1] and in data set [2] was > 10 µM throughout. For the same compound, the IC50 in [3] was > 10 µM.
Consider `CCNc1ncc(C(=O)N(C)c2cccc(OC(CCNC)c3ccccc3)c2)cn1` (stereo not drawn), for which the Ki in [1] and in [2] was > 10 µM throughout. Also, the IC50 in [3] was > 10 µM.
In the case of `CCNc1ncc2c(n1)N(C)CCN(c1ccccc1OC(CCNC)c1ccccc1)C2=O` (stereo not drawn), the Ki is 3.49 µM in data set [1] and > 10 µM in data set [2]. Further, in data set [3], the IC50 is > 10 µM.
In the case of `CSc1ncc2c(n1)N(C)CCN(c1cccc(-c3nnc(C)o3)c1)C2=O`, the Ki in data set [1], in data set [4] and in data set [2] was > 10 µM throughout. In addition, the IC50 in [3] is > 10 µM.
As to `CNCC[C@@H](Oc1cccc(N2CCN(C)CCC2=O)c1)c1cccs1`, in [1], the inhibition constant Ki was 0.606 µM.
Turning to `CNc1ncc2c(n1)N(C)CCN(c1cccc(-c3nnc(C)o3)c1)C2=O`, the Ki is 0.244 µM in data set [1], > 10 µM in data set [4] and > 10 µM in [2]. In data set [3], the IC50 is > 10 µM.
Consider `CC(C)C[C@H](CN)CC(=O)O` [PREGABALIN], for which the figures for the Ki in data set [1], in data set [4] and in data set [2] were 0.019 µM, 0.099 µM and > 10 µM, respectively. In [3], the IC50 is > 10 µM.
Turning to `CNCCC(Oc1cccc(N2CCN(C)c3ccccc3C2=O)c1)c1cccs1` (stereo not drawn), the Ki in [1] came out at 0.833 µM.
On the same count and under the same terms, next, `CNCCC(Oc1cccc(N2CCN(C)c3cnccc3C2=O)c1)c1cccs1` (stereo not drawn): 0.208 µM.
Still for that read-out and setting: next, `CNCC[C@H](Oc1cccc(N2CCN(C)CCC2=O)c1)c1cccs1`: 2.8 µM.
Turning to `CCNc1ncc2c(n1)N(C)CCN(c1cccc(-c3nnc(C)o3)c1)C2`, the values for the Ki in [1] and in data set [2] were 1.03 µM and > 10 µM, respectively. Besides, the IC50 in [3] was > 10 µM.
For the compound `CCNc1ncc2c(n1)N(CC)CCN(c1cccc(-c3nnc(C)o3)c1)C2=O`, the Ki in data set [1] is 0.178 µM; in data set [2] it was > 10 µM. Moreover, the IC50 in data set [3] is > 10 µM.
For `CNCCC(Oc1cccc(N2CCN(C)c3cccnc3C2=O)c1)c1cccs1` (stereo not drawn), the Ki in [1] amounted to 1.25 µM.
For `CCNc1ncc2c(n1)N(C)CCN(c1ccccc1COC(CCNC)c1ccccc1)C2=O` (stereo not drawn), the Ki in data set [1] and in data set [2] was > 10 µM in each case. Besides, the IC50 in data set [3] is > 10 µM.
`COCCNc1ncc2c(n1)N(C)CCN(c1cccc(-c3nnc(C)o3)c1)C2=O`: the Ki in data set [1] and in [2] was > 10 µM in each case. Moreover, the IC50 in data set [3] was > 10 µM.
For the compound `CNCC[C@H](Oc1cccc(N2CCN(C)c3ncccc3C2=O)c1)c1cccs1`, the inhibition at 1 µM in data set [5], in data set [6], in [7], in data set [8] and in [9] was < 50% throughout. The IC50 in [10] is > 10 µM.
Consider `CCNc1ncc2c(n1)N1CCC[C@H]1CN(c1cccc(OC(CCNC)c3ccccc3)c1)C2=O` (stereo partly drawn), for which the Ki in data set [1] turned out to be 0.336 µM.
Consider `CCNc1ncc2c(n1)N(C)CCN(c1cccc(-c3nnc(C)o3)c1)C2=O`, for which the Ki is 0.081 µM in [1], 2.97 µM in [4] and > 10 µM in [2]. For the same compound, the IC50 in [3] and in data set [10] was > 10 µM in each case. Besides, the microsomal CLint in data set [11] and in [12] was < 5 µL/min/mg throughout. Besides, the inhibition at 1 µM in data set [5], in [6], in data set [7], in data set [8] and in data set [9] was < 50% in each case.
As to `CNCC[C@H](Oc1cccc(N2CCN(C)c3nc(N)ncc3C2=O)c1)c1cccs1`, the inhibition at 1 µM in data set [5], in data set [6], in data set [7], in data set [8] and in data set [9] was < 50% throughout. In addition, the half-inhibitory concentration (IC50) in data set [10] was > 10 µM.
On to `CCNc1ncc2c(n1)N1CCC[C@H]1CN(c1cccc(-c3noc(C)n3)c1)C2=O`, for which the Ki in [1] was 0.011 µM; in data set [4] it was 2.15 µM; in data set [2] it was > 10 µM. Also, the IC50 in data set [3] was > 10 µM.
As for `CCNc1ncc2c(n1)N1CCC[C@@H]1CN(c1cccc(OC(CCNC)c3ccccc3)c1)C2=O` (stereo partly drawn), the Ki in [1] turned out to be 0.187 µM.

Broadly, the Ki is the dissociation constant of the complex between target and ligand, obtained from inhibition or displacement. As a reminder, the IC50 is the point on the concentration scale where inhibition reaches its midpoint. As a reminder, the inhibition is the relative decrease from the control value, in per cent. By microsomal CLint is commonly meant the rate of metabolic loss divided by the concentration.

(Values after ChEMBL document CHEMBL4706691, “Bicyclic Diazepinones as Dual Ligands of the α2δ-1 Subunit of Voltage-Gated Calcium Channels and the Norepinephrine Transporter” (J Med Chem, 2021).)
